The source made the active and inactive calls.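 How the source made its calls, unless noted: active means a full or partial loss of lipid-probe fluorescence in the fish gall bladder, intestine or both, judged by eye; inactive means no fluorescence loss, or compound toxic to the fish.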
Target: Muscarinic acetylcholine receptor M4 (Homo sapiens) (UniProt P08173)
Sequence (P08173 whole entry, looked up): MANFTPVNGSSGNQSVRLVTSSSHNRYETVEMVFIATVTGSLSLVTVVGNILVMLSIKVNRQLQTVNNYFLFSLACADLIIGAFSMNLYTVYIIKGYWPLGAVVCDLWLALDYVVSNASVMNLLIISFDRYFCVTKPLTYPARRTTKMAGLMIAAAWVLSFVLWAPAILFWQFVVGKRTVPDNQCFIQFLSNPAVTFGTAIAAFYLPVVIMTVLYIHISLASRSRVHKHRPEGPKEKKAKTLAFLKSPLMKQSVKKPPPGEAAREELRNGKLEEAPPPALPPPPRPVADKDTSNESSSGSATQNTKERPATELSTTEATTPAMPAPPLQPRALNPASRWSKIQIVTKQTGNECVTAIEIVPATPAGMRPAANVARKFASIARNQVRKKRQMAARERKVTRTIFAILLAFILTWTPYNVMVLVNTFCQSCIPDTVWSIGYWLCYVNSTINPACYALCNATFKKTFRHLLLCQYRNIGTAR
Assay: compounds altering M4/GIRK thallium flux, either direction, primary screen, M4 allosteric agonist project, cell-based, HEK293 M4/GIRK, BTC-AM (AID 625;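 active means fluorescence slope after compound addition differing from the mean of all tested samples at 99.7% confidence, mostly higher but some lower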;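 further: thallium influx through GIRK channels coupled to M4 in HEK293 cells with BTC-AM dye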)
Settings: at 10 µM, actives lie on both sides
In short: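 Assay system: HEK293 cells with M4 receptor and GIRK channels / Controls: carbachol and DMSO controls / Schedule: 1 h dye loading, 2 min kinetic read / Technique: kinetic fluorescence with BTC-AM dye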
In the case of CCN1CCc2c(C#N)c(N3CCCCC3)nc(N3CCOCC3)c2C1, the fluorescence slope is reported as 0.00491 (inactive).
For CC(NC(=O)Nc1nnc(C(F)(F)F)s1)(C(F)(F)F)C(F)(F)F, the fluorescence slope was 0.00252 (inactive).
For O=c1[nH]c2sc3c(c2c(=O)n1Cc1ccccc1)CCC3, the fluorescence slope was 0.00552 (inactive).
With CC1(C)Cc2c(C#N)c(OCC(=O)c3ccccc3)nc(-c3ccoc3)c2CO1 the fluorescence slope was 0.00542 (inactive).
With O=c1[nH]c2cnccc2n1-c1ccccc1 the fluorescence slope was 0.00569 (inactive).
With O=C(c1cc(N2CCCCC2)nc2ccccc12)N1CCOCC1 the fluorescence slope was 0.0052 (inactive).
With CC(C)(C)NC(=O)/C=N/O the fluorescence slope was 0.00655 (inactive).
With COc1cc(N2CCCC2)c(OC)cc1/C=c1/sc2nc3ccccc3n2c1=O the fluorescence slope was 0.00712 (inactive).
With COc1cccc(C(=O)OC2CCCN(C)C2)c1 (stereo not given) the fluorescence slope was 0.00427 (inactive).
For N#Cc1nc(-c2cccs2)oc1NCc1ccccc1Cl, the fluorescence slope was 0.00761 (inactive).
For Cc1cc(=O)oc(C)c1C(=O)n1nc(C)c2c1C[C@@H]1[C@H]2C1(C)C, the fluorescence slope was 0.00461 (inactive).
For Brc1ccc2c(c1)CNc1c(ncnc1N1CCOCC1)O2, the fluorescence slope was 0.00419 (inactive).
For CCOC(=O)NC1(C(F)(F)F)C(=O)NC(C)=C1C#N (stereo not given), the fluorescence slope was 0.00503 (inactive).
With COCc1n[nH]c(=S)n1-c1cccc2ccccc12 the fluorescence slope was 0.00527 (inactive).
For OC1(C2(O)CC(c3ccccc3)ON2)CCCCC1 (stereo not given), the fluorescence slope was 0.00531 (inactive).
With CC(C)Cc1nc(N2CCN(C(=O)Cc3ccccc3)CC2)c(C#N)c2c1COC(C)(C)C2 the fluorescence slope was 0.00471 (inactive).
With CCCCCNc1nc(N2CCCC2)c2c(c1C#N)CCN(C)C2 the fluorescence slope was 0.0037 (inactive).
For O=c1c(-c2ccc(Cl)cc2)[n+]([O-])c2ccccc2n1O, the fluorescence slope was 0.0132 (active).
For COc1ccccc1C1/C(=C(/O)c2ccc(OC(C)C)cc2)C(=O)C(=O)N1c1cc(C)on1 (stereo not given), the fluorescence slope was 0.006 (inactive).
For Cc1ccc(CNc2oc(COc3ccccc3Cl)nc2C#N)cc1, the fluorescence slope was 0.00728 (inactive).
In the case of COc1ccc(/C(O)=C2\C(=O)C(=O)N(CCN(C)C)C2c2cccc(OC)c2OC)cc1Cl (stereo not given), the fluorescence slope is reported as 0.00451 (inactive).
For CCC(=O)Nc1nc2ccccc2n1CCN(C)C, the fluorescence slope was 0.00568 (inactive).
For CCCC(C)n1[nH]c(=O)cc1N (stereo not given), the fluorescence slope was 0.00418 (inactive).
For CCN(CC)CCOC(=O)c1c(C)n(C)c2ccc(OC)cc12, the fluorescence slope was 0.00645 (inactive).
For CN(C)CCCn1c(NC(=O)C2CCCCC2)nc2ccccc21, the fluorescence slope was 0.00538 (inactive).
For COc1ccccc1NC(=O)CSc1nnc(-c2ccc(NC(C)=O)cc2)n1C, the fluorescence slope was 0.00538 (inactive).
In the case of O=C(Nc1ccc(N2CCN(C(=O)c3ccccc3)CC2)c(Cl)c1)c1ccc(Br)o1, the fluorescence slope is reported as 0.00435 (inactive).
For Cc1nc2c(o1)CCc1ccccc1C2N1CCN(C)CC1 (stereo not given), the fluorescence slope was 0.00552 (inactive).
For CN(CCNC(=O)c1ccc(/C=N/O)nc1)Cc1ccccc1, the fluorescence slope was 0.00471 (inactive).
For O=C1C=C(N2CCN(C3=CC(=O)CCC3)CC2)CCC1, the fluorescence slope was 0.00636 (inactive).
For Nc1nc2n(n1)C(c1cccs1)CC(c1ccc(F)cc1)N2 (stereo not given), the fluorescence slope was 0.00473 (inactive).
For CC(=O)/C=C(\C)NCCNc1c(F)c(F)c(CO)c(F)c1F, the fluorescence slope was 0.00522 (inactive).
In the case of CC1(C)Cc2nc3sc4c(N(CCO)CCO)ncnc4c3cc2CO1, the fluorescence slope is reported as 0.00508 (inactive).
For COC(=O)c1ccc(CN(C(C)=O)c2ccccc2)o1, the fluorescence slope was 0.00509 (inactive).
In the case of O=C(c1ccc(=O)oc1)N1CCN(C(c2ccccc2)c2ccccc2)CC1, the fluorescence slope is reported as 0.00524 (inactive).
For Cc1ccc(-n2c(SCC(=O)NCc3ccco3)nc3nc4c(cc3c2=O)COC(C)(C)C4)cc1, the fluorescence slope was 0.00603 (inactive).
With Cc1cc(=O)[nH]c(COc2ccccc2)n1 the fluorescence slope was 0.00544 (inactive).
For N#Cc1nc(COc2ccccc2F)oc1NCCCn1ccnc1, the fluorescence slope was 0.00507 (inactive).
For COC(=O)c1ccc(C2/C(=C(\O)c3ccc4c(c3)OCCO4)C(=O)C(=O)N2CCCN(C)C)cc1 (stereo not given), the fluorescence slope was 0.00519 (inactive).
With COc1ccc(C(=O)c2oc3nc(C)cc(C)c3c2N)cc1 the fluorescence slope was 0.00438 (inactive).

Test system: not listed separately
Assay: inhibitors of larval lipid processing in zebrafish, primary screen, whole organism, PED6 fluorescence, gall bladder and intestine (AID 686);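 further: larvae 5 to 7 days old with five fish per well; signal comes from phospholipase A2 cleavage of quenched PED6 carried via bile; overnight exposure to compound and PED6 before scoring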
Settings: Zebrafish larvae PED6 lipid processing, fluorescence scoring; screened at 20 µM (by protocol)
In short: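 Doses: 20 µM single dose. Test system: live zebrafish larvae aged 5-7 days, whole organism. Quantity: five larvae per well. Measured by: By-eye fluorescence microscopy. Reagent: ingested quenched lipid PED6 at 100 nM. Read-out: visual per-well fluorescence inhibition score. Times: overnight exposure of larvae to compound plus PED6.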
In the case of CCN1CCc2c(C#N)c(N3CCCCC3)nc(N3CCOCC3)c2C1, the outcome is reported as “inactive”.
In the case of CC(NC(=O)Nc1nnc(C(F)(F)F)s1)(C(F)(F)F)C(F)(F)F, the outcome is reported as “inactive; toxic”.
In the case of O=c1[nH]c2sc3c(c2c(=O)n1Cc1ccccc1)CCC3, the outcome is reported as “inactive”.
In the case of CC1(C)Cc2c(C#N)c(OCC(=O)c3ccccc3)nc(-c3ccoc3)c2CO1, the outcome is reported as “inactive”.
For O=c1[nH]c2cnccc2n1-c1ccccc1, the outcome was “inactive”.
With O=C(c1cc(N2CCCCC2)nc2ccccc12)N1CCOCC1 the outcome was “inactive”.
For CC(C)(C)NC(=O)/C=N/O, the outcome was “inactive”.
In the case of COc1cc(N2CCCC2)c(OC)cc1/C=c1/sc2nc3ccccc3n2c1=O, the outcome is reported as “inactive”.
For COc1cccc(C(=O)OC2CCCN(C)C2)c1 (stereo not given), the outcome was “inactive”.
For N#Cc1nc(-c2cccs2)oc1NCc1ccccc1Cl, the outcome was “inactive”.
For Cc1cc(=O)oc(C)c1C(=O)n1nc(C)c2c1C[C@@H]1[C@H]2C1(C)C, the outcome was “inactive”.
In the case of Brc1ccc2c(c1)CNc1c(ncnc1N1CCOCC1)O2, the outcome is reported as “inactive”.
For CCOC(=O)NC1(C(F)(F)F)C(=O)NC(C)=C1C#N (stereo not given), the outcome was “inactive”.
In the case of COCc1n[nH]c(=S)n1-c1cccc2ccccc12, the outcome is reported as “inactive”.
In the case of OC1(C2(O)CC(c3ccccc3)ON2)CCCCC1 (stereo not given), the outcome is reported as “inactive”.
In the case of CC(C)Cc1nc(N2CCN(C(=O)Cc3ccccc3)CC2)c(C#N)c2c1COC(C)(C)C2, the outcome is reported as “inactive”.
In the case of CCCCCNc1nc(N2CCCC2)c2c(c1C#N)CCN(C)C2, the outcome is reported as “inactive”.
In the case of O=c1c(-c2ccc(Cl)cc2)[n+]([O-])c2ccccc2n1O, the outcome is reported as “inactive”.
For COc1ccccc1C1/C(=C(/O)c2ccc(OC(C)C)cc2)C(=O)C(=O)N1c1cc(C)on1 (stereo not given), the outcome was “inactive”.
With Cc1ccc(CNc2oc(COc3ccccc3Cl)nc2C#N)cc1 the outcome was “inactive”.
With COc1ccc(/C(O)=C2\C(=O)C(=O)N(CCN(C)C)C2c2cccc(OC)c2OC)cc1Cl (stereo not given) the outcome was “inactive”.
In the case of CCC(=O)Nc1nc2ccccc2n1CCN(C)C, the outcome is reported as “inactive”.
In the case of CCCC(C)n1[nH]c(=O)cc1N (stereo not given), the outcome is reported as “inactive”.
With CCN(CC)CCOC(=O)c1c(C)n(C)c2ccc(OC)cc12 the outcome was “inactive”.
In the case of CN(C)CCCn1c(NC(=O)C2CCCCC2)nc2ccccc21, the outcome is reported as “inactive”.
For COc1ccccc1NC(=O)CSc1nnc(-c2ccc(NC(C)=O)cc2)n1C, the outcome was “inactive”.
In the case of O=C(Nc1ccc(N2CCN(C(=O)c3ccccc3)CC2)c(Cl)c1)c1ccc(Br)o1, the outcome is reported as “inactive”.
With Cc1nc2c(o1)CCc1ccccc1C2N1CCN(C)CC1 (stereo not given) the outcome was “inactive”.
In the case of CN(CCNC(=O)c1ccc(/C=N/O)nc1)Cc1ccccc1, the outcome is reported as “inactive”.
For O=C1C=C(N2CCN(C3=CC(=O)CCC3)CC2)CCC1, the outcome was “inactive”.
In the case of Nc1nc2n(n1)C(c1cccs1)CC(c1ccc(F)cc1)N2 (stereo not given), the outcome is reported as “inactive”.
For CC(=O)/C=C(\C)NCCNc1c(F)c(F)c(CO)c(F)c1F, the outcome was “inactive”.
For CC1(C)Cc2nc3sc4c(N(CCO)CCO)ncnc4c3cc2CO1, the outcome was “inactive”.
For COC(=O)c1ccc(CN(C(C)=O)c2ccccc2)o1, the outcome was “inactive”.
With O=C(c1ccc(=O)oc1)N1CCN(C(c2ccccc2)c2ccccc2)CC1 the outcome was “inactive”.
For Cc1ccc(-n2c(SCC(=O)NCc3ccco3)nc3nc4c(cc3c2=O)COC(C)(C)C4)cc1, the outcome was “inactive”.
With Cc1cc(=O)[nH]c(COc2ccccc2)n1 the outcome was “inactive”.
For N#Cc1nc(COc2ccccc2F)oc1NCCCn1ccnc1, the outcome was “inactive”.
With COC(=O)c1ccc(C2/C(=C(\O)c3ccc4c(c3)OCCO4)C(=O)C(=O)N2CCCN(C)C)cc1 (stereo not given) the outcome was “inactive”.
With COc1ccc(C(=O)c2oc3nc(C)cc(C)c3c2N)cc1 the outcome was “inactive”.

— PubChem BioAssay
